From ChEMBL document CHEMBL2396575, “Curcumin-I Knoevenagel's condensates and their Schiff's bases as anticancer agents: synthesis, pharmacological and simulation studies” (Bioorg Med Chem, 2013)

Columns and labels:
[1] = test system: MCF7; experiment: Anticancer activity against wild-type human MCF7 cells assessed as cell viability at 0.0001 ug/mL after 24 hrs by MTT assay relative to control; type: functional; details: MCF7, 24 h, read-out: Activity
Method in brief: (§1)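 MCF-7 cells grown in low-glucose DMEM with 10% FBS plus antibiotic/antimycotic. Seeded at 2×10^3 cells/well, incubated 24 h at 37 °C in humidified 5% CO2, then exposed to test compounds for 24 h. Cells washed with PBS, given MTT for 4 h at 37 °C, formazan dissolved in DMSO, absorbance read at 570 nm. Viability taken as the ratio of treated to blank.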

[2] = test system: DNA; experiment: Binding affinity to calf thymus DNA by Benessi-Hilderbrand equation; type: nucleic-acid assay; details: Bos taurus
Method in brief: (§2)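 Ct-DNA stock in tris–HCl pH 7.2–7.3, stored at 4 °C, used within 4 days; A260/A280 ≥1.8. DNA concentration from ε260 6600 M⁻¹ cm⁻¹. Compound dissolved in methanol (2.0×10^-4 M) and titrated with DNA (0.3–2.1 ×10^-4) in tris–HCl, UV–vis spectra recorded after each addition. Kb from modified Benesi–Hildebrand (Wolfe) equation.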

[3] = test system: MCF7; experiment: Anticancer activity against wild-type human MCF7 cells assessed as cell viability at 0.001 ug/mL after 24 hrs by MTT assay relative to control; type: functional; details: MCF7, 24 h, read-out: Activity; method in brief: as §1
[4] = Hemolytic activity in rabbit RBC at 100 ug/mL after 3 hrs by colorimetric assay relative to control; type: ADME, cell-based, Oryctolagus cuniculus, Erythrocyte; details: rabbit red blood cells (RBC), read-out: Activity
Method in brief: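 Rabbit whole blood diluted 0.1 mL in 0.9 mL PBS, incubated with test compound at 37 °C for 3 h, then centrifuged at 3800 rpm for 15 min. Supernatant mixed with Drabkin's reagent for 15 min, cyanmethemoglobin read at 540 nm against a hemoglobin standard curve. Compound absorbance at 540 nm subtracted. Saline served as negative control, distilled water as positive.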

[5] = test system: MCF7; experiment: Anticancer activity against wild-type human MCF7 cells assessed as cell viability at 0.01 ug/mL after 24 hrs by MTT assay relative to control; type: functional; details: MCF7, 24 h, read-out: Activity; method in brief: as §1
[6] = test system: MCF7; experiment: Anticancer activity against wild-type human MCF7 cells assessed as cell viability at 1 ug/mL after 24 hrs by MTT assay relative to control; type: functional; details: MCF7, 24 h, read-out: Activity; method in brief: as §1
[7] = test system: MCF7; experiment: Anticancer activity against wild-type human MCF7 cells assessed as cell viability at 0.1 ug/mL after 24 hrs by MTT assay relative to control; type: functional; details: MCF7, 24 h, read-out: Activity; method in brief: as §1
[8] = test system: DNA; experiment: Binding affinity to calf thymus DNA assessed as hypochromicity by UV-vis spectroscopic analysis relative to control; type: nucleic-acid assay; set-up: concentration or dose not given beside the values; details: Bos taurus; method in brief: as §2

Kb [2]	Activity [8]	Compound	viability at 0.0001 µg/mL [1]	viability at 0.001 µg/mL [3]	hemolysis at 3 h, 100 ug/mL [4]	viability at 0.01 µg/mL [5]	viability at 1 µg/mL [6]	viability at 0.1 µg/mL [7]
1.9 ×10³ /M	7.7%	O=Cc1cn(-c2ccccc2)nc1-c1ccc([N+](=O)[O-])cc1	106%	97%	7%	86%	80%	96%
1.4 ×10⁴ /M	12.3%	COc1cc(/C=C/C(=O)C(=Cc2cn(-c3ccccc3)nc2-c2ccc([N+](=O)[O-])cc2)C(=O)/C=C/c2ccc(O)c(OC)c2)ccc1O	98%	98%	10%	95%	90%	92%
2.5 ×10³ /M	5.2%	O=Cc1cn(-c2ccccc2)nc1-c1cccc([N+](=O)[O-])c1	89%	89%	10%	89%	75%	86%
2.6 ×10⁴ /M	8%	COc1cc(/C=C/C(=N\NC(N)=O)C(=Cc2cn(-c3ccccc3)nc2-c2ccc([N+](=O)[O-])cc2)C(/C=C/c2ccc(O)c(OC)c2)=N/NC(N)=O)ccc1O	110%	105%	11%	95%	98%	92%
1.4 ×10³ /M	6.2%	O=Cc1cn(-c2ccccc2)nc1-c1ccccc1O	96%	97%	18%	92%	79%	73%
9.4 ×10⁴ /M	29%	COc1cc(/C=C/C(=O)C(=Cc2cn(-c3ccccc3)nc2-c2cccc([N+](=O)[O-])c2)C(=O)/C=C/c2ccc(O)c(OC)c2)ccc1O	99%	96%	14%	88%	70%	85%
2.1 ×10⁴ /M	13%	COc1cc(/C=C/C(=O)C(=Cc2cn(-c3ccccc3)nc2-c2ccccc2O)C(=O)/C=C/c2ccc(O)c(OC)c2)ccc1O	100%	97%	20%	93%	88%	91%
		COc1cccc2c1C(=O)c1c(O)c3c(c(O)c1C2=O)C[C@@](O)(C(=O)CO)C[C@@H]3O[C@H]1C[C@H](N)[C@H](O)[C@H](C)O1 [DOXORUBICIN]			42%			
7.8 ×10⁵ /M	8.1%	COc1cc(/C=C/C(=O)C(=Cc2cn(-c3ccccc3)nc2-c2ccc(Cl)cc2)C(=O)/C=C/c2ccc(O)c(OC)c2)ccc1O	95%	81%	16%	75%	65%	72%
8.1 ×10⁵ /M	11%	COc1cc(/C=C/C(=N\NC(N)=O)C(=Cc2cn(-c3ccccc3)nc2-c2ccc(Cl)cc2)C(/C=C/c2ccc(O)c(OC)c2)=N/NC(N)=O)ccc1O	87%	81%	17%	81%	74%	78%
9.1 ×10⁴ /M	9%	COc1cc(/C=C/C(=N\NC(N)=O)C(=Cc2cn(-c3ccccc3)nc2-c2cccc([N+](=O)[O-])c2)C(/C=C/c2ccc(O)c(OC)c2)=N/NC(N)=O)ccc1O	91%	89%	16%	86%	67%	68%
3 ×10⁴ /M	10%	COc1cc(/C=C/C(=N\NC(N)=O)C(=Cc2cn(-c3ccccc3)nc2-c2ccccc2O)C(/C=C/c2ccc(O)c(OC)c2)=N/NC(N)=O)ccc1O	92%	91%	25%	91%	87%	86%
7.6 ×10⁴ /M	5.6%	O=Cc1cn(-c2ccccc2)nc1-c1ccc(Cl)cc1	100%	98%	9%	98%	59%	90%
